Source: PubChem BioAssay
Rpn11 block: Rpn11 (human) deubiquitinase inhibition; AID 588493; actives 0.59% (n = 360,000); O00487; human 26S proteasome, Ub4-pepOG fluorescence polarization; 20S core pre-blocked with epoxomicin; inhibition, % at 20 µM;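 active = inhibition at 20 µM, scaled to each plate's controls, above about 33%, limit read from the data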
Target sequence (O00487 whole entry, looked up): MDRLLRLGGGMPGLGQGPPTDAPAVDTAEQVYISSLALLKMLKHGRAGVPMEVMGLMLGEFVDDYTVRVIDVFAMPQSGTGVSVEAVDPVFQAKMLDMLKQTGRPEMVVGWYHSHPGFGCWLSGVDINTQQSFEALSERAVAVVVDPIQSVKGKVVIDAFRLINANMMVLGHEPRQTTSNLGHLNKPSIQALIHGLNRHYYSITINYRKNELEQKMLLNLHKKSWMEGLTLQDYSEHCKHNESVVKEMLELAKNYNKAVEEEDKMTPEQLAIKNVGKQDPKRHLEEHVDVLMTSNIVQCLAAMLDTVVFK
TPT1 inh: inhibitors of Candida albicans tRNA 2'-phosphotransferase TPT1 | recombinant caTPT1, FP RNA substrate dephosphorylation | inhibition, % at 5 µM | actives 0.81% (n = 300,000) | AID 1962;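 active = inhibition above the mean of all tested compounds plus 3 SD, set per screening campaign, cut at about 24% in these data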;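 note: plate controls were DMSO alone for no effect and ferristatin control at 100 nM for full effect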
ATG4B inh: blocks human ATG4B protease cleavage of LC3 substrate. inhibition, % at 8.33 µM. Q9Y4P1. actives 0.51% (n = 340,000). ATG4B cleavage of LC3-PLA2, NBD-HPC fluorescence, 1 h. AID 504462; in the data active = inhibition above about 40%
Target sequence (Q9Y4P1 whole entry, looked up): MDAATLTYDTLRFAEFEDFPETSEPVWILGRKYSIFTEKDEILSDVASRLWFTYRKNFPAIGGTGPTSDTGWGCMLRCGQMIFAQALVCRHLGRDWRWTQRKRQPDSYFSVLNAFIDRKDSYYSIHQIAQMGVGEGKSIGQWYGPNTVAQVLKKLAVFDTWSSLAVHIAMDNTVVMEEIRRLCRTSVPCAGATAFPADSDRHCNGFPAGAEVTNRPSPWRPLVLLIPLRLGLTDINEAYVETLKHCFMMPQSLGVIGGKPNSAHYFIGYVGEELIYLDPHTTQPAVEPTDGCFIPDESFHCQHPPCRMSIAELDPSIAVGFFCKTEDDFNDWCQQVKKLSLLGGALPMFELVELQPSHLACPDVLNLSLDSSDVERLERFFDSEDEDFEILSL
CSN deneddyl inh: blocks human CSN-mediated cullin deneddylation; Purified CSN, SCF-Nedd8-OG deneddylation, fluorescence polarization; inhibition, % at 12.5 µM; AID 651999; actives 0.38% (n = 360,000); Q92905;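 active = pattern-corrected inhibition above about 35%, with an unprinted fluorescence ratio check between 0.5 and 1.5, limit read from the data, passing the limit was not always enough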;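 note: 0% = enzyme with substrate and 100% = substrate without enzyme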
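Material: human Csn5 produced in HEK293T cells; Input: enzyme 0.24 nM; Reagent: SCFSkp2-Nedd8OG substrate at 10 nM final; Dosing: 12.5 µM compound; Incubation: 90 min reaction at room temperature; Detection: fluorescence polarization of the substrate; Evaluation: % inhibition of substrate cleavage by Csn5; Control set: substrate-only high control, full reaction low control.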
HNF4A DNA FP: change in binding of human HNF4 alpha to DNA | activity change, % at 10 µM | HNF4a-FITC DNA binding, fluorescence polarization, 1 h | AID 1224865 | actives 0.3% (n = 360,000); in the data active = activity change above about 30%, passing the limit was not always enough
SENP1 FRET inh: inhibitors of human SENP1 SUMO protease catalytic domain; recombinant SENP1 catalytic domain, CyPet-SUMO1-YPet FRET cleavage; actives 0.21% (n = 360,000); inhibition, % at 10 µM; AID 624204;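 active = inhibition at least 30% at 10 µM, raw YFP signal under a set limit, fluorescence ratio 0.5 to 1.5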;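 note: 0% = enzyme with DMSO and 100% = no enzyme wells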
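Test system: human SENP1 catalytic domain; medium: Tris pH 8 buffer plus EDTA, NaCl, BME, BSA, NP40, catalase; incubation: 50 min reaction at room temperature; technique: FRET, CFP and YFP emission; controls: no-enzyme low control and enzyme-plus-DMSO high control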
SENP1 inh conf: SENP1 (human) inhibition, single concentration confirmation; actives 34% (n = 520); inhibition, % at 10 µM; recombinant SENP1, CyPet-SUMO1-YPet FRET cleavage; shares compounds with SENP1 FRET inh; in the data active = inhibition mostly above about 35%, no sharp cut-off; inactive = mostly below about 32%;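 note: 0% = enzyme with DMSO and 100% = no enzyme control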
SENP1 kinetic: confirmation of human SENP1 SUMO protease inhibitors, kinetic; shares compounds with SENP1 FRET inh; recombinant SENP1, CyPet-SUMO1-YPet FRET kinetic cleavage; inhibition, % at 10 µM; actives 26% (n = 520); AID 651690; in the data active = inhibition mostly above about 32%, no sharp cut-off; inactive = mostly below about 29%;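 note: 0% = DMSO with enzyme and 100% = no enzyme substrate only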
CSN deneddyl val: validation of inhibitors of human CSN-mediated cullin deneddylation; actives 62% (n = 540); inhibition, % at 16.6 µM; Csn5 deneddylation of SCF-Nedd8OG, fluorescence polarization, 90 min; shares compounds with CSN deneddyl inh; AID 720654; in the data active = inhibition above about 50%;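 note: 0% = DMSO with enzyme and 100% = no enzyme wells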
MMP-2 counter: blocks human MMP-2 in a CSN deneddylation counter-screen. recombinant MMP-2, FRET substrate fluorescence, 60 min. inhibition, % at 16.6 µM. shares compounds with CSN deneddyl inh. actives 33% (n = 540). AID 720655;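 active = corrected plate-normalized z-score of 5 or more, or -5 or less, or inhibition of 15% or more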;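 note: plate controls were DMSO wells with enzyme for no effect and buffer wells lacking MMP-2 for full effect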
Thrombin cntr: counter-screen for CSN deneddylation inhibitors: bovine thrombin inhibition; bovine thrombin cleavage of Ub4-pepOG, fluorescence polarization; actives 49% (n = 540); inhibition, % at 16.6 µM; shares compounds with CSN deneddyl inh; AID 720656;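 active = inhibition at or above a set limit, with a fluorescence interference ratio between 0.5 and a set maximum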
Active calls of the source: *; nt = no result shown. An excerpt weighted towards active compounds, which were near 2% of everything screened.

SMILES	Rpn11 block	TPT1 inh	ATG4B inh	CSN deneddyl inh	HNF4A DNA FP	SENP1 FRET inh	SENP1 inh conf	SENP1 kinetic	others
CCOC(=O)C1=C(C)N=c2sc(=Cc3cc(Cl)c(OCC(=O)O)c(Cl)c3)c(=O)n2C1c1cccc(OC)c1 (stereo not given)	nt	nt	nt	64*	97*	52*	51*	35*	CSN deneddyl val=17;MMP-2 counter=2;Thrombin cntr=49*
COc1ccc(-c2cnnc(N/N=C/c3ccc(-c4ccc([N+](=O)[O-])cc4)o3)n2)cc1	20	nt	1	1	41	36*	-2	9
O=C(Nc1ccc2c(c1)OCCO2)C1c2ccccc2OCC(=O)N1C1CC1 (stereo not given)	nt	nt	nt	-5	-2	2	nt	nt
CC1=NN(c2ccccc2)C(=O)C1N=Nc1ccc(C)cc1 (stereo not given)	nt	-2	nt	nt	nt	nt	nt	nt
COc1ccc(Br)cc1/C=N/N1C(=O)CSC1=S	33	8	4	4	3	7	nt	nt
CCN(CC)CCNc1ccc(CO)c2oc3ccccc3c(=O)c12	8	nt	nt	-3	0	47*	48*	40*
CCOC(=O)C1=C(N)n2c(s/c(=C\c3ccncc3)c2=O)=C(C(=O)OCC)C1c1ccncc1 (stereo not given)	-2	0	-3	-7	-1	3	nt	nt
COc1cc(-c2oc3cc(O)cc(O)c3c(=O)c2O[C@@H]2O[C@H](COC3O[C@@H](C)[C@H](O)[C@@H](O)[C@H]3O)[C@@H](O)[C@H](O)[C@H]2O)ccc1O (stereo not given in full)	-2	nt	1	-4	3	8	nt	nt
Cc1nc(Nc2ccccc2)sc1C(=O)c1ccc(F)cc1	3	-1	-1	6	-9	-4	nt	nt
CC1(C)c2ssc(=S)c2-c2ccccc2N1C(=O)c1ccco1	-3	1	-13	2	-1	32*	4	9
CCN1C[C@@H]2[C@@H]3C(=O)N(Cc4ccccc4)C(=O)[C@@H]3[C@](C)(C1=O)N2C(=O)c1ccc(C(F)(F)F)cc1	-8	nt	-6	-1	-1	2	nt	nt
O=S1(=O)CCN(CCc2ccccc2)CC1	0	nt	nt	3	-2	2	nt	nt
O=C1c2cc(Cl)ccc2-c2c(O)cc(Cl)cc21	3	nt	2	5	6	49*	19	15
COC(=O)C[C@@H]1C=C[C@@H](NC(=O)C2CCC2)[C@@H](CO)O1	nt	nt	nt	-1	-3	0	nt	nt
O=C(CN1C(=O)/C(=C\C=C\c2ccccc2)SC1=S)Nc1ccc(F)cc1	40	12	-2	2	17	66*	63*	41*
CCOc1ccc(-c2nn(-c3ccccc3)cc2/C=C2\SC(=S)N(Cc3ccco3)C2=O)cc1	2	1	5	2	6	-16	nt	nt
CCN(CC)CCNc1cccc2sc3ccccc3c(=O)c12	6	nt	nt	6	7	32*	38*	26
Cc1c(N2C(=O)/C(=C/c3ccc(N(C)C)cc3)N(C)C2=S)c(=O)n(-c2ccccc2)n1C	nt	nt	-1	61*	55*	67*	55*	38*	CSN deneddyl val=37;MMP-2 counter=-4;Thrombin cntr=74*
O=C(Cc1cccc2ccccc12)Nc1nc(-c2cccc([N+](=O)[O-])c2)cs1	-1	0	-10	-8	-2	-3	nt	nt
O=C(CCCO)CCCCCCCCC[C@H]1N[C@H](CO)[C@@H](O)[C@@H]1O	-11	1	0	0	-1	-3	nt	nt
CCCNC(=O)C1(C)CCCN(C(=O)c2ccc(C)c(F)c2)C1 (stereo not given)	4	nt	nt	-2	-1	0	nt	nt
CCOC(=O)C1=C(COC(=O)c2ccc3ccccc3c2O)NC(=O)NC1C (stereo not given)	-93	nt	-12	-40	-23	38*	2	-1
CC(C)c1ccc(CC(=O)N2CCC2(C)C(=O)NS(=O)(=O)c2ccc(Cl)s2)cc1 (stereo not given)	-2	nt	nt	-5	0	1	nt	nt
COCCNC(=O)C1CCCN(C(=O)c2cncc(Br)c2)CC1 (stereo not given)	-5	nt	nt	-4	7	0	nt	nt
COc1cc(CN2CC(=O)N(c3cccc(Cl)c3C)C2=S)cc(OC)c1OC	-2	1	1	-2	-2	-1	nt	nt
SMILES	Rpn11 block	TPT1 inh	ATG4B inh	CSN deneddyl inh	HNF4A DNA FP	SENP1 FRET inh	SENP1 inh conf	SENP1 kinetic	others
O=C(Cn1ccccc1=S)c1ccc(Cl)c(Cl)c1	3	1	-1	1	-1	2	nt	nt
CCOC(=O)c1sc2cc([N+](=O)[O-])cc(SCCO)c2c1N	1	9	-3	-4	4	50*	20	12
CCOC(=O)Cn1c(=O)c(-c2cc(Br)ccc2N)nc2ccccc21	nt	4	-1	10	3	86*	16	15
Nc1cc2c(cc1[N+](=O)[O-])-c1ccccc1C2=NO	12	nt	0	6	23	32*	36	11
CC(=O)c1ccc(Sc2ccccc2N)c([N+](=O)[O-])c1	-12	1	-6	-3	4	37*	15	7
CC(=O)Nc1cc(-c2ccc(N3CCN(C)CC3)cc2)cn2c(-c3ccccc3)cnc12	7	nt	nt	6	12	48*	39*	28
Cc1occc1C(=O)N/N=C/c1c(O)ccc2ccccc12	2	2	-7	7	0	-51	nt	nt
